For assay [1], the system named is Rhizoctonia solani. The experiment in a line: Antifungal activity against Rhizoctonia solani J-1 after 4 to 5 days. The format is functional. An outline of the steps: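 Mycelial suspension of strain J-1 (grown 3-4 days at 26-28 °C in potato dextrose broth with rifampicin, macerated in buffered defined medium, pH 6.3, 125 mM glucose). Mixed 1:1 with compound in medium/DMSO; 12 wells per concentration, DMSO controls. Incubated 48 h at 26-28 °C in dark, then plated on PDA and scored visually after 4-5 days. LD100 is the lowest concentration giving no growth. At least three assays.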

The subject of assay [2] is Rhizoctonia solani. The experiment in a line: Antifungal activity against Rhizoctonia solani J-1 after 72 hr by turbimetric assay. The format is functional. Particulars: read-out: ED50 (the source's name). The method in brief:
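Sieved macerated mycelium of strain J-1 was held 10 h in buffered defined medium (pH 6.3, 125 mM glucose), then mixed 1:1 with compound in medium/DMSO. Ten wells per concentration; DMSO control. Incubated at 26-28 °C in dark. OD750 was read from 72 h, every 12 h, until control OD reached 0.065-0.100. ED50 came from fractional effect versus concentration. Three plates per experiment, at least four experiments.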

Values joined by “and” are separate entries in the source; they are usually repeats but may differ in a detail not shown here. Identical values can stand only once. Some results are limits rather than exact numbers.

For 6 compounds, LD100 and EC50 results are on record in ChEMBL document CHEMBL3046885, “Toxicity of (+)- and (-)-gossypol to the plant pathogen, Rhizoctonia solani” (2002).

Consider `COc1c(C)cc2c3c(c(O)c(O)c(C(C)C)c13)CO2` [DESOXHEMIGOSSYPOL-6-METHYL ETHER], for which the LD100 with Rhizoctonia solani [1] is 40 µM. Also, the EC50 with Rhizoctonia solani [2] (Rhizoctonia solani, J-1, 72 h) is 2.52 µM.

In the assay with Rhizoctonia solani [1], `Cc1cc2c3c(c(O)c(O)c(C(C)C)c3c1)CO2` [DESOXYHEMIGOSSYPOL] yielded an LD100 of 41 µM. For the same compound, in the assay with Rhizoctonia solani [2] (Rhizoctonia solani, J-1, 72 h), the EC50 came to 3.52 µM.

`Cc1cc2c(C(C)C)c(O)c(O)c(C=O)c2c(O)c1-c1c(C)cc2c(C(C)C)c(O)c(O)c(C=O)c2c1O` [GOSSYPOL] showed an LD100 in the assay on Rhizoctonia solani [1] greater than 106 µM. For the same compound, the EC50 was 25.1 µM in the assay with Rhizoctonia solani [2] (Rhizoctonia solani, J-1, 72 h); 24.3 µM and 23.9 µM in the assay on Rhizoctonia solani [2].

`COc1cc(O)c2c(C=O)c(O)c(O)c(C(C)C)c2c1` [HEMIGOSSYPOL-6-METHYL ETHER] had an LD100 in the assay with Rhizoctonia solani [1] of 55 µM. Also, the EC50 in the assay with Rhizoctonia solani [2] (Rhizoctonia solani, J-1, 72 h) was 13.1 µM.

With `Cc1cc(O)c2c(C=O)c(O)c(O)c(C(C)C)c2c1` [HEMIGOSSYPOL], in the assay with Rhizoctonia solani [1], the LD100 came out at 77 µM. Also, the EC50 in the assay with Rhizoctonia solani [2] (Rhizoctonia solani, J-1, 72 h) amounted to 21.4 µM.

`CC1=Cc2cccc(C)c2C(=O)C1=O` [O-HIBISCANONE]: the LD100 in the assay with Rhizoctonia solani [1] was 27 µM. Besides, in the assay on Rhizoctonia solani [2] (Rhizoctonia solani, J-1, 72 h), the EC50 came out at 3.76 µM.
